These results are taken from ChEMBL document CHEMBL3763062, “Conformational Analysis of the Host-Defense Peptides Pseudhymenochirin-1Pb and -2Pa and Design of Analogues with Insulin-Releasing Activities and Reduced Toxicities” (J Nat Prod, 2015).

One data set relates to HUVEC. Briefly: Cytotoxicity against human HUVEC cells assessed as cell viability after 24 hrs by CellTiter-Glo luminescent assay. It is filed as cell-based. In short, it runs like this: (§1)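 Human tumour lines and HUVEC were cultured at 37 °C in medium with antibiotics. Cells were seeded at 5 × 10³ cells/well and exposed to peptides (10⁻⁶–10⁻⁴ M) in triplicate for 24 h at 37 °C. Viability was read as ATP luminescence. IC50 is the mean concentration giving 50% cell death over at least three independent experiments.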
On the technique in general: Cellular ATP, detected with luciferase, serves as a proxy for viable cell number.

The subject of another data set is A549. Briefly: Cytotoxicity against human A549 cells assessed as cell viability after 24 hrs by CellTiter-Glo luminescent assay. The note with it: A549, 24 h. In kind it is functional, cell-based. The essentials: as §1
A short description of data set [1]: Cytotoxicity in rat BRIN-BD11 cells assessed as LDH release at >= 1 uM after 20 mins by CytoTox96 assay. In kind it is cell-based. To be noted: brin-bd11, 20 min. In short, it runs like this:
(§2)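 BRIN-BD11 monolayers were exposed to peptides (10⁻¹¹ to 3 × 10⁻⁶ M; n = 6) for 20 min at 37 °C in KRB buffer with 5.6 mM glucose. LDH in the supernatant was quantified by a colorimetric kit and compared with 5.6 mM glucose alone.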

Data set [2] can be described thus: Cytotoxicity against Swiss mouse RBC assessed as hemolytic activity […]. It is filed as cell-based. To be noted: Erythrocyte. In short, it runs like this: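 Erythrocytes came from male NIH Swiss mice and were exposed to peptides at 1.6 × 10⁻⁶ to […]. IC50 is the mean concentration producing 50% haemolysis.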

For the next data set, the system named is MDA-MB-231. Briefly: Cytotoxicity against human MDA-MB-231 cells assessed as cell viability after 24 hrs by CellTiter-Glo luminescent assay. It is filed as functional, cell-based. To be noted: MDA-MB-231, 24 h. The essentials:
as §1

The subject of a further data set is HT-29. Briefly: Cytotoxicity against human HT-29 cells assessed as cell viability after 24 hrs by CellTiter-Glo luminescent assay. In kind it is functional, cell-based. The note with it: HT-29, 24 h. In short, it runs like this: as §1
Another data set deals with Pseudomonas aeruginosa. Briefly: Antibacterial activity against Pseudomonas aeruginosa ATCC 27853 by microdilution method. In kind it is functional. In short, it runs like this: (§3)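 Reference ATCC strains tested. The MIC was determined by standard broth microdilution in three independent experiments.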
Data set [3] can be described thus: Cytotoxicity in rat BRIN-BD11 cells assessed as LDH release at 1 or 3 uM after 20 mins by CytoTox96 assay. The note with it: brin-bd11, 20 min. In kind it is cell-based. In short, it runs like this: as §2
The next data set deals with Staphylococcus aureus. As to the kind of experiment: Antibacterial activity against Staphylococcus aureus ATCC 25923 by microdilution method. In kind it is functional. The essentials:
as §3
(In general: Broth dilution looks for growth in wells or tubes with falling amounts of substance.)

For the next data set, the system named is Escherichia coli. As to the kind of experiment: Antibacterial activity against Escherichia coli ATCC 25922 by microdilution method. It is filed as functional. In short, it runs like this:
as §3

The subject of data set [4] is Staphylococcus epidermidis. Briefly: Antibacterial activity against Staphylococcus epidermidis ATCC 12228 by microdilution method. It is filed as functional. In short, it runs like this:
as §3

Data set [5] can be described thus: Induction of insulin release in rat BRIN-BD11 cells at 3 uM after 20 mins in presence of 5.6 mM glucose by radioimmunoassay relative to control. In kind it is functional. In short, it runs like this:
(§4)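 BRIN-BD11 cells were seeded and allowed to attach overnight at 37 °C. They were then incubated 20 min at 37 °C with peptides (10⁻¹¹ to 3 × 10⁻⁶ M; n = 8) in KRB buffer with 5.6 mM glucose. Supernatant insulin was measured by radioimmunoassay, expressed as ng/10⁶ cells/20 min, and compared with 5.6 mM glucose alone.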

Data set [6] in a line: (§5) Induction of insulin release in rat BRIN-BD11 cells after 20 mins by radioimmunoassay in presence of 5.6 mM glucose. It is filed as functional. To be noted: BRIN-BD11, 20 min, read-out: MEC. In short, it runs like this: as §4
Data set [7] in a line: Cytotoxicity in rat BRIN-BD11 cells assessed as LDH release at >1 uM after 20 mins by CytoTox96 assay. To be noted: brin-bd11, 20 min. It is filed as cell-based. The essentials: as §2
For orientation: Release of lactate dehydrogenase indicates damage to the cell membrane.

The next data set deals with BRIN-BD11. Described as §5. It is filed as functional. In short, it runs like this: as §4
Data set [8] in a line: Induction of insulin release in rat BRIN-BD11 cells at […] after 20 mins measured per 10^6 cells by radioimmunoassay in presence of 5.6 mM glucose (reference value: 0.97 to 1.05 ng). In kind it is functional.

In brackets after ≈: the same amount, converted by molar mass. Residues, ends and D or L forms follow the SMILES beside them.

As a reminder, the IC50 is the concentration at which inhibition is half-maximal. On to “H-GIFPIFAKLLGKVIKVASSLISKGRTK-OH [listing 1 of 2 here]”, for which the IC50 with HUVEC worked out at 5 µM; in the data set with A549, 2.5 µM; in data set [2], 4 µM; in the data set with MDA-MB-231 it was 4.3 µM; in the data set with HT-29, 5.6 µM. The Activity result in [1] was “Toxic”.

Usually MIC stands for the lowest concentration found to suppress growth. For `CC[C@H](C)[C@H](N)C(=O)N[C@@H](CCCCN)C(=O)N[C@H](C(=O)N1CCC[C@H]1C(=O)N[C@@H](CO)C(=O)N[C@@H](Cc1ccccc1)C(=O)N[C@@H](Cc1ccccc1)C(=O)N[C@H](CCCNC(=N)N)C(=O)N[C@@H](CC(N)=O)C(=O)N[C@H](C(=O)N[C@@H](CC(C)C)C(=O)N[C@@H](CCCCN)C(=O)N[C@@H](CCCCN)C(=O)N[C@H](C(=O)NCC(=O)N[C@@H](CCCCN)C(=O)N[C@@H](CCC(=O)O)C(=O)N[C@@H](C)C(=O)N[C@H](C(=O)N[C@@H](CO)C(=O)N[C@@H](CC(C)C)C(=O)N[C@H](C(=O)N[C@@H](C)C(=O)NCC(=O)N[C@@H](C)C(=O)N[C@@H](CC(C)C)C(=O)N[C@@H](CCCCN)C(=O)N[C@@H](CCC(N)=O)C(=O)N[C@@H](CO)C(=O)O)[C@@H](C)CC)C(C)C)C(C)C)[C@@H](C)CC)[C@@H](C)CC`, the IC50 with HUVEC is 27 µM; in the data set on A549, 7.2 µM; in data set [2], more than 100 µM; with MDA-MB-231, 20 µM; in the data set on HT-29, 35 µM. In addition, the MIC with Pseudomonas aeruginosa was 10 µM (≈ 31.6 µg/mL); with Staphylococcus aureus it was 80 µM (≈ 253 µg/mL); in the data set on Escherichia coli it was 2.5 µM (≈ 7.89 µg/mL); in data set [4], 40 µM (≈ 126 µg/mL). Also, the Activity entry in data set [3] is listed as “Non-toxic”; in data set [5], 190%. Besides, the minimal effective concentration in data set [6] was determined as 0.0003 µM.

With “H-GIFPIFAKLLGKVIKVASSLISKGRTK-OH [listing 2 of 2 here]”, the minimal effective concentration in [6] is 0.001 µM.

As to `CC[C@H](C)[C@H](N)C(=O)N[C@@H](CCCCN)C(=O)N[C@H](C(=O)N1CCC[C@H]1C(=O)N[C@@H](CO)C(=O)N[C@@H](Cc1ccccc1)C(=O)N[C@@H](Cc1ccccc1)C(=O)N[C@@H](CCCNC(=N)N)C(=O)N[C@@H](CC(N)=O)C(=O)N[C@H](C(=O)N[C@@H](CC(C)C)C(=O)N[C@@H](CCCCN)C(=O)N[C@@H](CCCCN)C(=O)N[C@H](C(=O)NCC(=O)N[C@@H](CCCCN)C(=O)N[C@H](CCCCN)C(=O)N[C@@H](C)C(=O)N[C@H](C(=O)N[C@@H](CO)C(=O)N[C@@H](CC(C)C)C(=O)N[C@H](C(=O)N[C@@H](C)C(=O)NCC(=O)N[C@@H](C)C(=O)N[C@@H](CC(C)C)C(=O)N[C@@H](CCCCN)C(=O)N[C@@H](CCC(N)=O)C(=O)N[C@@H](CO)C(=O)O)[C@@H](C)CC)C(C)C)C(C)C)[C@@H](C)CC)[C@@H](C)CC`, the IC50 in the data set on HUVEC was found to be 5 µM; in the data set on A549 it was 2.1 µM; in [2], 19 µM; in the data set on MDA-MB-231, 3.6 µM; in the data set on HT-29, 11 µM. The Activity entry in [1] was “Toxic”. In data set [6], the minimal effective concentration turned out to be 0.0003 µM.

For the compound `CC[C@H](C)[C@H](NC(=O)CN)C(=O)N[C@@H](Cc1ccccc1)C(=O)N1CCC[C@H]1C(=O)N[C@H](C(=O)N[C@@H](Cc1ccccc1)C(=O)N[C@@H](C)C(=O)N[C@@H](CCCCN)C(=O)N[C@@H](CC(C)C)C(=O)N[C@@H](CC(C)C)C(=O)NCC(=O)N[C@@H](CCCCN)C(=O)N[C@H](C(=O)N[C@H](C(=O)N[C@@H](CCCCN)C(=O)N[C@H](C(=O)N[C@@H](C)C(=O)N[C@@H](CO)C(=O)N[C@@H](CO)C(=O)N[C@@H](CC(C)C)C(=O)N[C@H](C(=O)N[C@@H](CO)C(=O)N[C@@H](CCCCN)C(=O)NCC(=O)N[C@@H](CCCNC(=N)N)C(=O)NC(C(=O)N[C@@H](CCC(=O)O)C(=O)O)[C@@H](C)O)[C@@H](C)CC)C(C)C)[C@@H](C)CC)C(C)C)[C@@H](C)CC` (some centres not stated) (HELM PEPTIDE1{G.I.F.P.I.F.A.K.L.L.G.K.V.I.K.V.A.S.S.L.I.S.K.G.R.[C[C@@H](O)C(N[*:1])C(=O)[*:2]].E}$$$$V2.0), the 50% inhibitory concentration (IC50) was 68 µM in the data set with HUVEC; 6 µM in the data set with A549; 7 µM in data set [2]; 6.2 µM in the data set with MDA-MB-231; 12 µM in the data set on HT-29. Besides, the Activity entry in data set [7] is “Toxic”; in data set [5] it was 700%. Moreover, the MIC with Pseudomonas aeruginosa was 80 µM (≈ 230 µg/mL); in the data set with Staphylococcus aureus, 5 µM (≈ 14.4 µg/mL); with Escherichia coli it was 80 µM (≈ 230 µg/mL); in [4], 5 µM (≈ 14.4 µg/mL). The minimal effective concentration in data set [6] is 0.0001 µM.

For `CC[C@H](C)[C@H](N)C(=O)N[C@@H](CCCCN)C(=O)N[C@H](C(=O)N1CCC[C@H]1C(=O)N[C@@H](CO)C(=O)N[C@@H](Cc1ccccc1)C(=O)N[C@@H](Cc1ccccc1)C(=O)N[C@@H](CCCNC(=N)N)C(=O)N[C@@H](CC(N)=O)C(=O)N[C@H](C(=O)N[C@@H](CC(C)C)C(=O)N[C@@H](CCCCN)C(=O)N[C@@H](CCCCN)C(=O)N[C@H](C(=O)NCC(=O)N[C@@H](CCCCN)C(=O)N[C@@H](CCC(=O)O)C(=O)N[C@@H](C)C(=O)N[C@H](C(=O)N[C@@H](CO)C(=O)N[C@@H](CC(C)C)C(=O)N[C@H](C(=O)N[C@@H](C)C(=O)NCC(=O)N[C@@H](C)C(=O)N[C@@H](CC(C)C)C(=O)N[C@@H](CCCCN)C(=O)N[C@@H](CCC(N)=O)C(=O)N[C@@H](CO)C(=O)O)[C@@H](C)CC)C(C)C)C(C)C)[C@@H](C)CC)[C@@H](C)CC`, the IC50 in the data set on HUVEC stood at 5.6 µM; in the data set on A549, 2.5 µM; in data set [2] it was 30 µM; with MDA-MB-231, 6.6 µM; in the data set with HT-29, 9.5 µM. Moreover, the Activity result in [7] is “Toxic”; in data set [5] it was 530%; in the data set on BRIN-BD11 it was “Dose-dependent effect”. The MIC was 20 µM (≈ 63.1 µg/mL) in the data set with Pseudomonas aeruginosa, 5 µM (≈ 15.8 µg/mL) against Staphylococcus aureus, 10 µM (≈ 31.6 µg/mL) with Escherichia coli and 2.5 µM (≈ 7.89 µg/mL) in data set [4]. In addition, the minimal effective concentration in [6] was 0.0001 µM.

In the case of `C[C@H](N)C(=O)O` [ALANINE], the Activity in [8] is 4.2 ng.
